Results collected from several papers.

| Compound | test system | setting | clearance [mL/min/kg] |
| --- | --- | --- | --- |
| NCC1CCN(c2nc(-c3ccncc3)nc3sc4c(c23)CCCC4)CC1 | female CD-1 mouse, plasma | intravenous, 10 mg/kg | 38 |
| CCNc1nc2c(c(N3CC(=O)Nc4cc(OC)ccc43)n1)CCC2 | female C57BL/6 mouse, plasma | intravenous, 4 mg/kg, single dose | 108 |
| CCc1cc(OC)c2nccc(N3CCc4c(cc(Cn5ccnc5)cc4-c4cn(C)nc4C(F)(F)F)C3=O)c2c1 | male CD-1 mouse, plasma | intravenous, 3 mg/kg | 16 |
| Cc1c(Br)cc(NC(=O)NS(=O)(=O)O)cc1Br | CD-1 mouse, blood | intravenous, 2 mg/kg | 5.65 |
| O=C(Nc1ccc(Cl)c(Cl)c1)c1ccc(N2CCNCC2)c([N+](=O)[O-])c1 | male mouse, plasma | oral, 10 mg/kg | 53.5 |
| Cc1noc(C)c1-c1ccc2nc(N3CCN(CCN(C)C)CC3)nc(N3CCOC[C@@H]3c3ccccc3)c2c1 | CD-1 mouse, plasma | intravenous, 2 mg/kg | 62.3 |
| COc1nc(-c2cc(C)c(N[C@@H](C)c3ccc(F)cc3)nn2)ccc1-n1cnc(C)c1 | male CD-1 mouse, plasma | intravenous, 1 mg/kg, single dose | 3.9 |
| CC(C)c1cnn2c(NCc3ccccc3)cc(NC[C@H]3CCNC[C@@H]3O)nc12 | male CD-1 mouse, plasma | intravenous, 10 mg/kg | 78 |
| C=C(C[C@H](N)C(=O)O)C(=O)NCc1ccc(F)cc1 | male CD-1 mouse, plasma | intravenous, 2.5 mg/kg | 29.4 |
| COc1cc(OC)c2nccc(N3CCc4c(cc(Cn5ccnc5)cc4-c4cn(C)nc4C(F)(F)F)C3=O)c2c1 | male CD-1 mouse, plasma | intravenous, 3 mg/kg | 63 |
| CC[C@H](C)[C@@H]1NC(=O)[C@@](C)(NC(=O)[C@H](CCCNC(=N)N)NC(=O)[C@H](CC(C)C)NC(=O)[C@@H](NC(=O)[C@H](CCC(N)=O)NC(=O)[C@H](CC(C)C)NC(C)=O)[C@@H](C)O)CCCC=CCCC[C@@](C)(C(=O)N[C@@H](CC(C)C)C(=O)N[C@@H](Cc2ccc3ccccc3c2)C(N)=O)NC(=O)[C@H](CCCNC(=N)N)NC(=O)[C@H](CCC(N)=O)NC1=O | male BALB/c mouse, plasma | intravenous, 15 mg/kg | 0.96 |
| CC(C)(C)c1ccc(O)c(CN(Cc2cc(C(C)(C)C)ccc2O)C2CCC(NC(N)=O)CC2)c1 (stereo not shown) | male C57BL/6 mouse, plasma | intraperitoneal, 10 mg/kg, single dose | 17 |
| O=C1C2N=CN3C(NCc4c(F)ccc5c4CCO5)=NC=C(c4cnc(C(F)(F)F)cc4CN1CC(F)F)C23 (stereo not shown) | male CD-1 mouse, plasma | intravenous, 2 mg/kg | 0.59 |
